Measurements taken from ChEMBL document CHEMBL5150051, “Identification and Characterization of a Novel Indoleamine 2,3-Dioxygenase 1 Protein Degrader for Glioblastoma” (J Med Chem, 2022).
Activity calls are given as the source filed them. No cut-off for these calls is given here.

target: von Hippel-Lindau disease tumor suppressor/Indoleamine 2,3-dioxygenase 1 (Homo sapiens) (UniProt P14902+P40337); experiment: Protac activity at IDO1/VHL in IFNgamma-stimulated human U87 cells assessed as IDO1 degradation at 10 uM measured after 24 hrs by Western blotting analysis relative to control; format: cell-based; details: not given
Outline: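 U87 GBM cells primed with human IFNγ 50 ng/mL for 24 h, then exposed to PROTAC at 10 μM for 24 h. Lysates run on western blot; IDO1 bands quantified by densitometry and expressed as percent of normalized IDO1 protein level.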

Sequence of von Hippel-Lindau disease tumor suppressor/Indoleamine 2,3-dioxygenase 1 (Homo sapiens) (P14902 whole entry, looked up): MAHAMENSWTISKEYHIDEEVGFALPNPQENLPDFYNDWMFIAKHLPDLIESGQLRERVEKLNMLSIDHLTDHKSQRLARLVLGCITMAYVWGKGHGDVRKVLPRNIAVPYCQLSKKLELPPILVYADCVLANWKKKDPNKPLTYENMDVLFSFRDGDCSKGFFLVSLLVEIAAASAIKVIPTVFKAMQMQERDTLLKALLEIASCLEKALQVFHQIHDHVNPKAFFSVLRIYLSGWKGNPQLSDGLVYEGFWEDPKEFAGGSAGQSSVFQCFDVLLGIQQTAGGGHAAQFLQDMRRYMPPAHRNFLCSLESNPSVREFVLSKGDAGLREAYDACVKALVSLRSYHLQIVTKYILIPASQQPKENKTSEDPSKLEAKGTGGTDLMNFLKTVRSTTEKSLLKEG
Sequence of von Hippel-Lindau disease tumor suppressor/Indoleamine 2,3-dioxygenase 1 (Homo sapiens) (P40337 whole entry, looked up): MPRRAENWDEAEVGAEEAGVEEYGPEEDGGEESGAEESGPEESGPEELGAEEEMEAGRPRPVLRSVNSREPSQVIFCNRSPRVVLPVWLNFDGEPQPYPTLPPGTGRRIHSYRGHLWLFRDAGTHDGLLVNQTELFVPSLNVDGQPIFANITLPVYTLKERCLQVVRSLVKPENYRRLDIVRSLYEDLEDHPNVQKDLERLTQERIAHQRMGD

Activity	SMILES
0%	Cc1ncsc1-c1ccc(CNC(=O)[C@@H]2C[C@@H](O)CN2C(=O)[C@@H](NC(=O)C2(F)CC2)C(C)(C)C)c(OCCOCCOCCOCCOc2cc(NC(=O)[C@H](C)[C@H]3CC[C@@H](c4ccnc5ccc(F)cc54)CC3)ccc2Cl)c1
0%	Cc1ncsc1-c1ccc(CNC(=O)[C@@H]2C[C@@H](O)CN2C(=O)[C@@H](NCCOCCOCCOCCOc2ccc(NC(=O)[C@H](C)[C@H]3CC[C@@H](c4ccnc5ccc(F)cc54)CC3)cc2)C(C)(C)C)cc1
0%	Cc1ncsc1-c1ccc(CNC(=O)[C@@H]2C[C@@H](O)CN2C(=O)[C@@H](NC(=O)C2(F)CC2)C(C)(C)C)c(OCCOCCOCCOCCOCCOc2ccc(NC(=O)[C@H](C)[C@H]3CC[C@@H](c4ccnc5ccc(F)cc54)CC3)cc2)c1
91%	Cc1ncsc1-c1ccc(CNC(=O)[C@@H]2C[C@@H](O)CN2C(=O)[C@@H](NC(=O)C2(F)CC2)C(C)(C)C)c(OCCOCCOCCC(=O)N2CC(Oc3ccc(NC(=O)[C@H](C)[C@H]4CC[C@@H](c5ccnc6ccc(F)cc65)CC4)cc3)C2)c1
0%	Cc1ncsc1-c1ccc(CNC(=O)[C@@H]2C[C@@H](O)CN2C(=O)[C@@H](NCCOCCOc2ccc(NC(=O)[C@H](C)[C@H]3CC[C@@H](c4ccnc5ccc(F)cc54)CC3)cc2)C(C)(C)C)cc1
23%	Cc1ncsc1-c1ccc(CNC(=O)[C@@H]2C[C@@H](O)CN2C(=O)[C@@H](NC(=O)C2(F)CC2)C(C)(C)C)c(OCCOCCOc2cc(NC(=O)[C@H](C)[C@H]3CC[C@@H](c4ccnc5ccc(F)cc54)CC3)ccc2Cl)c1
0%	Cc1ncsc1-c1ccc(CNC(=O)[C@@H]2C[C@@H](O)CN2C(=O)[C@@H](NCCOCCOCCOCCOCCOCCOc2cc(NC(=O)[C@H](C)[C@H]3CC[C@@H](c4ccnc5ccc(F)cc54)CC3)ccc2Cl)C(C)(C)C)cc1
0%	Cc1ncsc1-c1ccc(CNC(=O)[C@@H]2C[C@@H](O)CN2C(=O)[C@@H](NC(=O)C2(F)CC2)C(C)(C)C)c(OCCOCCOCCCN2CCC(Oc3ccc(NC(=O)[C@H](C)[C@H]4CC[C@@H](c5ccnc6ccc(F)cc65)CC4)cc3)CC2)c1
0%	Cc1ncsc1-c1ccc(CNC(=O)[C@@H]2C[C@@H](O)CN2C(=O)[C@@H](NCCOCCOCCOCCOCCOCCOc2cccc(NC(=O)[C@H](C)[C@H]3CC[C@@H](c4ccnc5ccc(F)cc54)CC3)c2)C(C)(C)C)cc1
0%	Cc1ncsc1-c1ccc(CNC(=O)[C@@H]2C[C@@H](O)CN2C(=O)[C@@H](NC(=O)C2(F)CC2)C(C)(C)C)c(OCCOCCOCCOCCOc2ccc(NC(=O)[C@H](C)[C@H]3CC[C@@H](c4ccnc5ccc(F)cc54)CC3)cc2)c1
0%	Cc1ncsc1-c1ccc(CNC(=O)[C@H]2C[C@H](O)CN2C(=O)[C@H](NCCCOc2cc(NC(=O)[C@H](C)[C@H]3CC[C@@H](c4ccnc5ccc(F)cc54)CC3)ccc2Cl)C(C)(C)C)cc1
88%	Cc1ncsc1-c1ccc(CNC(=O)[C@@H]2C[C@@H](O)CN2C(=O)[C@@H](NCCOCCC(=O)N2CCC(Oc3ccc(NC(=O)[C@H](C)[C@H]4CC[C@@H](c5ccnc6ccc(F)cc65)CC4)cc3)CC2)C(C)(C)C)cc1
0%	Cc1ncsc1-c1ccc(CNC(=O)[C@@H]2C[C@@H](O)CN2C(=O)[C@@H](NCCOCCOCCOCCOc2cc(NC(=O)[C@H](C)[C@H]3CC[C@@H](c4ccnc5ccc(F)cc54)CC3)ccc2Cl)C(C)(C)C)cc1
23%	Cc1ncsc1-c1ccc(CNC(=O)[C@@H]2C[C@@H](O)CN2C(=O)[C@@H](NC(=O)C2(F)CC2)C(C)(C)C)c(OCCCCCCCCCCOc2ccc(NC(=O)[C@H](C)[C@H]3CC[C@@H](c4ccnc5ccc(F)cc54)CC3)cc2)c1
10%	Cc1ncsc1-c1ccc(CNC(=O)[C@@H]2C[C@@H](O)CN2C(=O)[C@@H](NC(=O)C2(F)CC2)C(C)(C)C)c(OCCCCOc2ccc(NC(=O)[C@H](C)[C@H]3CC[C@@H](c4ccnc5ccc(F)cc54)CC3)cc2)c1
0%	Cc1ncsc1-c1ccc(CNC(=O)[C@@H]2C[C@@H](O)CN2C(=O)[C@@H](NC(=O)C2(F)CC2)C(C)(C)C)c(OCCCCCCOc2cc(NC(=O)[C@H](C)[C@H]3CC[C@@H](c4ccnc5ccc(F)cc54)CC3)ccc2Cl)c1
27%	Cc1ncsc1-c1ccc(CNC(=O)[C@@H]2C[C@@H](O)CN2C(=O)[C@@H](NC(=O)C2(F)CC2)C(C)(C)C)c(OCCOCCOCCOCCOCCOCCOc2ccc(NC(=O)[C@H](C)[C@H]3CC[C@@H](c4ccnc5ccc(F)cc54)CC3)cc2)c1
0%	Cc1ncsc1-c1ccc(CNC(=O)[C@@H]2C[C@@H](O)CN2C(=O)[C@@H](NC(=O)C2(F)CC2)C(C)(C)C)c(OCCCOc2cc(NC(=O)[C@H](C)[C@H]3CC[C@@H](c4ccnc5ccc(F)cc54)CC3)ccc2Cl)c1
3%	Cc1ncsc1-c1ccc(CNC(=O)[C@@H]2C[C@@H](O)CN2C(=O)[C@@H](NC(=O)C2(F)CC2)C(C)(C)C)c(OCCOCCOCCC(=O)N2CCC(Oc3ccc(NC(=O)[C@H](C)[C@H]4CC[C@@H](c5ccnc6ccc(F)cc65)CC4)cc3)CC2)c1
90%	Cc1ncsc1-c1ccc(CNC(=O)[C@@H]2C[C@@H](O)CN2C(=O)[C@@H](NC(=O)C2(F)CC2)C(C)(C)C)c(OCCCCCCCCCOc2cc(NC(=O)[C@H](C)[C@H]3CC[C@@H](c4ccnc5ccc(F)cc54)CC3)ccc2Cl)c1

target: Indoleamine 2,3-dioxygenase 1 (Homo sapiens, UniProt P14902); experiment: Binding affinity to IDO1 (unknown origin) assessed as dissociation constant by bio-layer interferometry assay; details: not given
Outline: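 Bio-layer interferometry measured binding to IDO1 at 30 °C in PBS with 0.5% DMSO. Kd, kon and koff were derived.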

Sequence of Indoleamine 2,3-dioxygenase 1 (P14902 whole entry): as the sequence (P14902 whole entry, looked up) above

SMILES	Kd
C[C@@H](C(=O)Nc1ccc(OC2CCN(C(=O)CCOCCOCCNc3cccc4c3C(=O)N(C3CCC(=O)N(C)C3=O)C4=O)CC2)cc1)[C@H]1CC[C@@H](c2ccnc3ccc(F)cc32)CC1 (some centres not stated)	1100 nM

target: Protein cereblon/Indoleamine 2,3-dioxygenase 1 (Homo sapiens, UniProt P14902+Q96SW2); experiment: Protac activity at CRBN/IDO1 in human U87 cells assessed as decrease in phosphorylated NF-kappaB p65 in nucleus at 1 to 10 uM measured after 24 hrs by Western blot analysis; format: cell-based; details: dose 1-10 µM
Sequence (P14902 whole entry, looked up): as above
Sequence (Q96SW2 whole entry, looked up): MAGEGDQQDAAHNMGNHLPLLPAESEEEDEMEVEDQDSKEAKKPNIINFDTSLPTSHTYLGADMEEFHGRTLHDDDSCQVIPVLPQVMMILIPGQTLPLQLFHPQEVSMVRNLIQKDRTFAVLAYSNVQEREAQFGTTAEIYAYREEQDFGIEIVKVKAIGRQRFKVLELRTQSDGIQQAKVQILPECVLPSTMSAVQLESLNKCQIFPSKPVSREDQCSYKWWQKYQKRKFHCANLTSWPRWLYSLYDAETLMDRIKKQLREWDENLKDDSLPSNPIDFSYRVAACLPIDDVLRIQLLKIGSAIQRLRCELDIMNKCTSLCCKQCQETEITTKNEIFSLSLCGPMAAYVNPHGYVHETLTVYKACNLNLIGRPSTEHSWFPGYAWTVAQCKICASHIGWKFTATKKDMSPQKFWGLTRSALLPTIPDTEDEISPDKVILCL

SMILES	Activity
C[C@@H](C(=O)Nc1ccc(OC2CCN(C(=O)CCOCCOCCNc3cccc4c3C(=O)N(C3CCC(=O)N(C)C3=O)C4=O)CC2)cc1)[C@H]1CC[C@@H](c2ccnc3ccc(F)cc32)CC1 (some centres not stated)	Active
